# Legend:
# [1] = In vitro photoprotection of the compound assessed as UVA protection factor by Optometric 290S analyzer
# How it was run: (§1)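 Transmittance scans were taken from 290 to 400 nm at 2 nm intervals and compared against a reference scan. SPF, UVA protection factor and UVA/UVB ratio were calculated from the transmittance data.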
# [2] = Antioxidant activity of the compound assessed as reduction in absorbance of DPPH after 60 mins incubation at 35 uM by DPPH radical scavenging /microplate assay; format: physicochemical; settings: 1 h
# How it was run: (§2)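 DPPH radical prepared in methanol. Test compounds and standards made as 10 mM DMSO stocks, diluted in methanol, and tested at […]; final DMSO […]. Samples mixed with DPPH in triplicate, kept at 37 °C protected from light, and read at 519 nm after 30 and 60 min. % scavenging = (Abs control − Abs sample)/Abs control × 100.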
# [3] = Antioxidant activity of the compound assessed as reduction in absorbance of DPPH after 60 mins incubation at 100 uM by DPPH radical scavenging /microplate assay; format: physicochemical; settings: 1 h; how it was run: as §2
# [4] = In vitro photoprotection of the compound assessed as UVA to UVB ratio by Optometric 290S analyzer; how it was run: as §1
# [5] = In vitro photoprotection of the compound assessed as sun protection factor by Optometric 290S analyzer; how it was run: as §1
# [6] = Antioxidant activity of the compound assessed as reduction in absorbance of DPPH after 60 mins incubation at 1000 uM by DPPH radical scavenging /microplate assay; format: physicochemical; settings: 1 h; how it was run: as §2
# [7] = Antioxidant activity of the compound assessed as reduction in absorbance of DPPH after 60 mins incubation at 300 uM by DPPH radical scavenging /microplate assay; format: physicochemical; settings: 1 h; how it was run: as §2
# [8] = Antioxidant activity of the compound assessed as reduction in absorbance of DPPH after 60 mins incubation by DPPH radical scavenging /microplate assay; format: physicochemical; how it was run: as §2
SMILES,inhibition (INH) [2] [%],inhibition (INH) [3] [%],inhibition (INH) [6] [%],inhibition (INH) [7] [%],IC50 [8] [µM],UVAPF [1],Ratio [4],SPF [5]
COc1ccc(/C=C/C=N/NC(=O)c2ccc(C(C)(C)C)cc2)cc1,-6.6,-8.3,-7.1,-5.6,,4,1,4
COc1ccc(C(=O)c2ccccc2)c(O)c1,,,,,,,0.6,1
COc1ccc(C(=O)CC(=O)c2ccc(C(C)(C)C)cc2)cc1,,,,,,39,1.8,
COc1ccc(/C=C/C=N/NC(=O)c2ccc(O)cc2)cc1,-3.4,-1.5,2.8,-2.6,,2,1.1,2
CCCCC(CC)COC(=O)C=Cc1ccc(OC)cc1 (configuration not stated),,,,,,,,13
O=C(N/N=C/c1ccc(O)cc1)c1ccc(O)cc1,18.4,38,65,54.4,275,2,0.8,3

# Further lines, with some results ahead:
inhibition (INH) [2] [%],inhibition (INH) [3] [%],inhibition (INH) [6] [%],inhibition (INH) [7] [%],IC50 [8] [µM],SMILES,UVAPF [1],Ratio [4],SPF [5]
10.2,15,38.7,28.9,,CC(C)(C)c1ccc(C(=O)N/N=C/c2ccc(O)cc2)cc1,2,0.8,2
34.8,56.7,75.5,77.2,88.2,COc1cc(/C=C/C=N/NC(=O)c2ccc(O)cc2)ccc1O,2,1.2,2
5.6,11.2,34.2,26.5,,O=C(N/N=C/c1cc(O)cc(O)c1)c1ccc(O)cc1,4,0.6,5
20.5,45.5,73.8,71.3,110,Oc1ccc(/C=C/c2cc(O)cc(O)c2)cc1 [RESVERATROL],2,0.6,2
7,10.9,31.3,20.1,,CC(C)(C)c1ccc(C(=O)N/N=C/c2cc(O)cc(O)c2)cc1,3,0.6,4
20,45.6,76.1,75.1,110,COc1cc(/C=C/C=N/NC(=O)c2ccc(C(C)(C)C)cc2)ccc1O,2,1.1,2
18.8,77.9,81.2,80.7,64.2,O=C1O[C@H]([C@@H](O)CO)C(O)=C1O [ASCORBIC ACID],,,

# From ChEMBL document CHEMBL3351296, “Synthesis, antioxidant and photoprotection activities of hybrid derivatives useful to prevent skin cancer” (Bioorg Med Chem, 2014)
